The test system of data set [1] is Chikungunya virus. The data set can be described thus: Antiviral activity against Chikungunya virus 899 infected in African green monkey Vero A cells assessed as inhibition of viral RNA replication by RT-qPCR analysis. The data set is classed as functional, organism-based. The settings on record: Chikungunya virus, 899, Vero.
Data set [2] deals with Chikungunya virus. The experiment in a line: Antiviral activity against Chikungunya virus infected in African green monkey Vero cells assessed as reduction in virus-induced cytopathic effect after 7 days by MTS assay. In kind it is functional, organism-based. The settings on record: 168 h.
A short description of data set [3]: Selectivity index, ratio of CC50 for African green monkey Vero cells to EC50 for chikungunya virus infected in African green monkey Vero E6 cells. The data set is classed as toxicity, Vero C1008. The settings on record: read-out: Ratio CC50/EC50.
Data set [4] in a line: Cytotoxicity against African green monkey Vero A cells by MTS assay. The data set is classed as cell-based. The settings on record: chlorocebus aethiops. An outline of the steps: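 Host-cell metabolism in Vero subtype A cells was measured by MTS read-out. CC50 is the concentration reducing host-cell metabolism by 50%. It was determined only for selected conjugates.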
Data set [5] is described as follows: Selectivity index, ratio of CC50 for African green monkey Vero A cells to EC50 for chikungunya virus 899 infected in African green monkey Vero A cells. The data set is classed as toxicity. The settings on record: read-out: Ratio CC50/EC50.
Data set [6] can be described thus: Lipophilicity, log P of the compound. In kind it is physicochemical. The settings on record: octanol/water.
Data set [7] has as its system Chikungunya virus. The experiment in a line: Antiviral activity against Chikungunya virus infected in African green monkey Vero E6 cells assessed as reduction in virus-induced cytopathic effect. In kind it is functional, organism-based. The settings on record: Vero C1008.
A short description of data set [8]: Selectivity index, ratio of CC50 for African green monkey Vero E6 cells to EC50 for chikungunya virus infected in African green monkey Vero cells. The settings on record: read-out: Ratio CC50/EC50. In kind it is toxicity, Vero C1008.
A short description of data set [9]: Aqueous solubility of the compound measured per 100 ml. The data set is classed as physicochemical. The settings on record: buffer.

pEC50: −log10 of the molar value. Where only a bound is given, the exact number is not on record here.

On to `Nc1nc(SCc2cc3cc(Br)ccc3oc2=O)c2nc(SCc3ccccc3)n([C@@H]3O[C@H](CO)[C@@H](O)[C@H]3O)c2n1`, for which the pEC50 in [1] was under 3.82.

Consider `C=C(C)[C@@]12OC3(c4ccccc4)O[C@@H]1[C@@H]1[C@@H]4O[C@]4(CO)[C@@H](O)[C@@]4(O)[C@@H](C=C(C)[C@@H]4O)[C@@]1(O3)[C@H](C)[C@@H]2OC(=O)C(C)CCCCCCCC` (stereo partly specified), for which, in [2], the pEC50 is 6.22. Also, the selectivity ratio in data set [3] came out at 71.7.

In data set [4], `Cc1ccc2oc(=O)c(CSc3nc(N)nc4c3nc(SCc3cc5cc(C)ccc5oc3=O)n4[C@@H]3O[C@H](CO)[C@@H](O)[C@H]3O)cc2c1` returned a CC50 of 81.3 µM. Also, in data set [1], the pEC50 is 4.39. Also, the selectivity ratio in data set [5] was determined as 1.98. Besides, the logP in [6] amounted to 3.22.

For `Nc1nc(SCc2cc3cc(Cl)ccc3oc2=O)c2nc(SCc3ccccc3)n([C@@H]3O[C@H](CO)[C@@H](O)[C@H]3O)c2n1`, in data set [1], the pEC50 was under 3.79.

Regarding `Nc1nc(SCc2cc3ccccc3oc2=O)c2nc(SCc3cccc4ccccc34)n([C@@H]3O[C@H](CO)[C@@H](O)[C@H]3O)c2n1`, the pEC50 in data set [1] is under 3.80.

`COc1ccc2oc(=O)c(CSc3nc(N)nc4c3nc(SCc3ccccc3)n4[C@@H]3O[C@H](CO)[C@@H](O)[C@H]3O)cc2c1`: the pEC50 in [1] was under 3.79. In data set [6], this molecule had a logP of 2.78.

With `CSc1nc2c(SCc3cc4cc(C)ccc4oc3=O)nc(N)nc2n1[C@@H]1O[C@H](CO)[C@@H](O)[C@H]1O`, in data set [1], the pEC50 is under 3.71.

For `Nc1nc2c(nc(SCc3ccccc3)n2[C@@H]2O[C@H](CO)[C@@H](O)[C@H]2O)c(=S)[nH]1`, the pEC50 in data set [1] was under 3.63.

`Nc1nc(SCc2cc3ccccc3oc2=O)c2nc(SCc3ccccc3)n([C@@H]3O[C@H](CO)[C@@H](O)[C@H]3O)c2n1`: the pEC50 in data set [1] is under 3.76.

`Nc1nc(SCc2cc3ccccc3oc2=O)c2nc(SCc3cc4ccccc4oc3=O)n([C@@H]3O[C@H](CO)[C@@H](O)[C@H]3O)c2n1`: the pEC50 in [1] was under 3.81.

Consider `Nc1nc2c(nc(SCc3cccc4ccccc34)n2[C@@H]2O[C@H](CO)[C@@H](O)[C@H]2O)c(=S)[nH]1`, for which the pEC50 in data set [1] was under 3.67.

For `CSCc1cc2ccccc2oc1=O`, the pEC50 in data set [1] was under 3.31.

Turning to `Nc1nc(SCc2cc3cc(F)ccc3oc2=O)c2nc(SCc3cc4cc(F)ccc4oc3=O)n([C@@H]3O[C@H](CO)[C@@H](O)[C@H]3O)c2n1`, in [1], the pEC50 was under 3.84.

With `COc1cccc2cc(CSc3nc(N)nc4c3nc(SCc3cc5cccc(OC)c5oc3=O)n4[C@@H]3O[C@H](CO)[C@@H](O)[C@H]3O)c(=O)oc12`, in data set [4], the CC50 was 96.5 µM. Also, the pEC50 in data set [1] is 4.99. Also, the selectivity ratio in data set [5] was found to be 9.37. This molecule also showed a logP in data set [6] of 2.97.

For the molecule `Nc1nc2c(nc(S)n2[C@@H]2O[C@H](CO)[C@@H](O)[C@H]2O)c(=S)[nH]1`, the pEC50 in data set [1] was under 3.52. The same molecule yielded a logP in data set [6] of -0.13.

Regarding `Nc1nc(SCc2cc3cc(Br)ccc3oc2=O)c2nc(SCc3cc4cc(Br)ccc4oc3=O)n([C@@H]3O[C@H](CO)[C@@H](O)[C@H]3O)c2n1`, the pEC50 in data set [1] is under 3.91.

For the molecule `CSc1nc2c(SCc3cc4cc(Br)ccc4oc3=O)nc(N)nc2n1[C@@H]1O[C@H](CO)[C@@H](O)[C@H]1O`, the pEC50 in [1] was under 3.76.

Regarding `CSc1nc2c(SCc3cc4ccccc4oc3=O)nc(N)nc2n1[C@@H]1O[C@H](CO)[C@@H](O)[C@H]1O`, the pEC50 in data set [1] was under 3.70.

Take `CCN1C(=O)CCSC1c1cc2cc(Cc3ccc4oc(C5SCCC(=O)N5CC)cc4c3)ccc2o1` (stereo unspecified): the pEC50 in data set [7] was 5.72. For the same molecule, the selectivity ratio in data set [8] amounted to 75.

For the molecule `COc1cccc2cc(CSc3nc(N)nc4c3nc(SC)n4[C@@H]3O[C@H](CO)[C@@H](O)[C@H]3O)c(=O)oc12`, the pEC50 in data set [1] is under 3.73.

The molecule `COc1ccc2oc(=O)c(CSc3nc(N)nc4c3nc(SCc3cccc5ccccc35)n4[C@@H]3O[C@H](CO)[C@@H](O)[C@H]3O)cc2c1` gave a CC50 in data set [4] of over 227 µM. The pEC50 in data set [1] is 4.86. Further, the selectivity ratio in data set [5] was over 16.3. Besides, the logP in data set [6] worked out at 3.77.

As to `Nc1nc(SCc2cc3cc(Cl)ccc3oc2=O)c2nc(SCc3cc4cc(Cl)ccc4oc3=O)n([C@@H]3O[C@H](CO)[C@@H](O)[C@H]3O)c2n1`, the pEC50 in [1] is under 3.85.

For `CSc1nc2c(SCc3cc4cc(Cl)ccc4oc3=O)nc(N)nc2n1[C@@H]1O[C@H](CO)[C@@H](O)[C@H]1O`, the pEC50 in [1] is under 3.73.

The molecule `COc1ccc2oc(=O)c(CSc3nc(N)nc4c3nc(SCc3cc5cc(OC)ccc5oc3=O)n4[C@@H]3O[C@H](CO)[C@@H](O)[C@H]3O)cc2c1` gave a CC50 in data set [4] of over 212 µM. Also, the pEC50 in data set [1] was 5.00. The selectivity ratio in data set [5] was over 21.7. In data set [6], this molecule gave a logP of 3.01. Moreover, the solubility in data set [9] is on record as 7.2 mg.

The record behind these values is ChEMBL document CHEMBL4400522, “Chikungunya virus inhibition by synthetic coumarin-guanosine conjugates” (Eur J Med Chem, 2019).
